Source: PubChem BioAssay
Calls of active or inactive are those of the source.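 How the source made its calls, unless noted: active means NADPH fluorescence slope more negative than the mean of all samples by about 3 SD, 99.7% confidence; inactive means the rest.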

Key:
[1] = inhibitors of TNFa-induced NFkB p65 translocation, primary screen, imaging, HUVEC, MLSMR starter and 10KST1 sets (AID 438;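 active means inhibition above 20% together with a positive visual image hit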;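 further: compound added about 3h40 before a 20 min TNFalpha stimulation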;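 on inhibition: signal is the nuclear over cytoplasmic p65 intensity ratio per well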); details: HUVEC TNFa-induced p65 nuclear translocation; cell count: measured here: nuclei count (cytotoxicity indicator), at 2.08 µM; inhibition: at 2 µM, stronger effect = higher value, 0% TNFa-plus-vehicle, 100% no-TNFa wells
[2] = endothelial E-selectin expression blockers – imaging, HUVEC, immunofluorescence, MLSMR starter and 10KST1 sets, primary screen (AID 487;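 active means visually confirmed hit in the image check and inhibition above 20%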;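 on inhibition: signal is fraction of cell area covered by stained E-selectin grains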;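 on nuclei count: 100% = median nuclei count of all wells on the same plate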); details: HUVEC TNFalpha-induced E-selectin immunofluorescence imaging, at 2 µM; inhibition: stronger effect = higher value; nuclei count: measured here: cell number, toxicity
[3] = Primary imaging screen for DUSP6 inhibitors that restore phospho-Erk in transfected HeLa cells, chemical complementation (AID 609;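 active means compounds giving at least 50% inhibition in the cell-based MKP-3 phosphatase rescue imaging test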;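 on inhibition: phospho-Erk level distribution per well compared with pooled transfected vehicle control wells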); details: HeLa MKP-3 transfected, phospho-Erk imaging KS statistic, at 10 µM, cells stimulated with TPA for 15 min
[4] = target: Dual specificity protein phosphatase 6 (Homo sapiens) (UniProt Q16828); test: as above; details: HeLa MKP-3 transfected, phospho-Erk imaging KS statistic; at 10 µM; stronger effect = higher value; cells stimulated with TPA for 15 min
[5] = target: Voltage-gated potassium channel subunit beta-2 (Rattus norvegicus) (UniProt P62483); test: inhibitors of rat Kvbeta2 reductase activity – biochemical, NADPH fluorescence, primary screen (AID 622;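 active means fluorescence slope higher than the sample average by over 3 SD, cut at about -0.22 in these data, passing the limit was not always enough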;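 further: slope of raw intensity against log time taken from 70 to 1610 s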); details: recombinant KvBeta, 4-cyanobenzaldehyde reduction, at 10 µM, stronger effect = higher value
[6] = target: Voltage-gated potassium channel subunit beta-2 (Rattus norvegicus) (UniProt P62483); test: enhancers of rat Kvbeta2 NADPH turnover – biochemical, NADPH fluorescence, primary screen (AID 623); details: Recombinant KvBeta, NADPH fluorescence decrease slope, 10 min; at 10 µM; stronger effect = lower value;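 further: fluorescence intensity change per second fitted from 20 to 320 s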
[7] = target: Muscarinic acetylcholine receptor M4 (Homo sapiens) (UniProt P08173); test: M4-linked GIRK flux change, two-sided – cell-based, HEK293 M4/GIRK, thallium flux, BTC-AM, M4 allosteric agonist project, primary screen (AID 625;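 active means fluorescence slope after compound addition differing from the mean of all tested samples at 99.7% confidence, mostly higher but some lower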;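 further: thallium influx through GIRK channels coupled to M4 in HEK293 cells with BTC-AM dye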); details: at 10 µM, actives lie on both sides
In short: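 Assay system: HEK293 cells with M4 receptor and GIRK channels / Controls: carbachol and DMSO controls / Schedule: 1 h dye loading, 2 min kinetic read / Technique: kinetic fluorescence with BTC-AM dye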

[8] = inhibitors of larval lipid processing in zebrafish, primary screen, whole organism, PED6 fluorescence, gall bladder and intestine (AID 686;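 active means a full or partial loss of lipid-probe fluorescence in the fish gall bladder, intestine or both, judged by eye; inactive means no fluorescence loss, or compound toxic to the fish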;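 further: larvae 5 to 7 days old with five fish per well; signal comes from phospholipase A2 cleavage of quenched PED6 carried via bile; overnight exposure to compound and PED6 before scoring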); details: Zebrafish larvae PED6 lipid processing, fluorescence scoring; screened at 20 µM (by protocol)
In short: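 Doses: 20 µM single dose. Test system: live zebrafish larvae aged 5-7 days, whole organism. Quantity: five larvae per well. Measured by: By-eye fluorescence microscopy. Reagent: ingested quenched lipid PED6 at 100 nM. Read-out: visual per-well fluorescence inhibition score. Times: overnight exposure of larvae to compound plus PED6.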

[9] = loss of swimming-algae plug formation – whole organism, Chlamydomonas reinhardtii, WT vs cilia-less mutant, absorbance, 96-well, primary screen (AID 463189;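 active means inhibition at or above 50% relative to wild type and mutant plate controls; inactive means inhibition below 50%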;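 further: 0% = wild type cc124 cells in DMSO and 100% = ciliumless bld1 mutant cells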); details: Chlamydomonas reinhardtii gravitaxis, OD600 absorbance, 2 days; at 10 µM; stronger effect = higher value
[10] = measured here: cell density z-score
[11] = measured here: nuclear c-Myc green intensity z-score
[12] = measured here: nuclear pErk red intensity z-score, stronger effect = higher value

Sequence of Dual specificity protein phosphatase 6 (Homo sapiens) (Q16828 whole entry, looked up): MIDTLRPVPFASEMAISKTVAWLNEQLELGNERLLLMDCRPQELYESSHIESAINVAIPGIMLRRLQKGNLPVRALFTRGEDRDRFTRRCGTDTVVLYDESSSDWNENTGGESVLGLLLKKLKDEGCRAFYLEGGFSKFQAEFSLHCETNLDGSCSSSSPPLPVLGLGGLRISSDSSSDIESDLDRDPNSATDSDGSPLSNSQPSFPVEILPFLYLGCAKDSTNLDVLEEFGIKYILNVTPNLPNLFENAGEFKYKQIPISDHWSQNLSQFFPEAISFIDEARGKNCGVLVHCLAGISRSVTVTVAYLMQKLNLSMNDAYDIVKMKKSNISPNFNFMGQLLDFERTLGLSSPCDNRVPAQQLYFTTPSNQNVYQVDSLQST
Sequence of Voltage-gated potassium channel subunit beta-2 (Rattus norvegicus) (P62483 whole entry, looked up): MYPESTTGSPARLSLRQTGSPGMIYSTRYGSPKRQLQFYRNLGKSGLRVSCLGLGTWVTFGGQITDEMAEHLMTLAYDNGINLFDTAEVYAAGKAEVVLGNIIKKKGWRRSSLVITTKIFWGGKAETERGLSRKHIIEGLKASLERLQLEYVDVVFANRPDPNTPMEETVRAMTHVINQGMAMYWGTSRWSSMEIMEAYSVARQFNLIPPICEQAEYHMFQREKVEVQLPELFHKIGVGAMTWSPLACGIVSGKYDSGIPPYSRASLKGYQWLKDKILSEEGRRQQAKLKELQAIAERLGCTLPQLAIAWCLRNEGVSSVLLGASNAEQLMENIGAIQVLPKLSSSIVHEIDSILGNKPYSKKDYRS
Sequence of Muscarinic acetylcholine receptor M4 (Homo sapiens) (P08173 whole entry, looked up): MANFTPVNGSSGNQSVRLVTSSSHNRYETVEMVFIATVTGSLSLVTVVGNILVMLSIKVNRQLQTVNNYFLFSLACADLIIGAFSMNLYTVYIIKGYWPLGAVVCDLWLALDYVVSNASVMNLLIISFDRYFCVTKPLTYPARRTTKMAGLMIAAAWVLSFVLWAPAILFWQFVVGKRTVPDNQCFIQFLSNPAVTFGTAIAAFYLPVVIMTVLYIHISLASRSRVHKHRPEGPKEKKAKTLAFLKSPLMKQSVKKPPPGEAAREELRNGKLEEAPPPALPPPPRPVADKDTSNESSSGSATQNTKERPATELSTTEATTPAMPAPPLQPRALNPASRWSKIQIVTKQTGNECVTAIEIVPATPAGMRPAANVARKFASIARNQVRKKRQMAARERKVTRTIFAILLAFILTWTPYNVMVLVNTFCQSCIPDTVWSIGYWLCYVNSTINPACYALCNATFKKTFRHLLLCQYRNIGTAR

Structure (SMILES) | cell count [1] | inhibition [1] | inhibition [2] | nuclei count [2] [%] | z-score [3, 10] | z-score [3, 11] | z-score [3, 12] | inhibition [4] | fluorescence slope [5] | NADPH fluorescence slope [6] | fluorescence slope [7] | outcome [8] | inhibition [9]
CCc1nc2n[nH]c(N)c2c2c1CSC(C)(C)C2 | 644 | -0.8% (inactive) | -44.1% (inactive) | 168 | -1.43 | 0.647 | 2.27 | -15% (inactive) | -0.458 (inactive) | -5.1e-05 (inactive) | 0.00446 (inactive) | inactive | 12.1% (inactive)
Cc1c(=O)n(OCc2c(F)cccc2F)c2ccccc2[n+]1[O-] | 542 | -10.8% (inactive) | -125% (inactive) | 163 | -0.166 | -0.624 | -0.0317 | 3.97% (inactive) | -0.406 (inactive) | -4.3e-05 (inactive) | 0.00531 (inactive) | inactive | -0.428% (inactive)
COc1ccc(OCC(O)CN2C(=O)NC(C)(C)C2=O)cc1 (stereo unspecified) | 617 | -6.4% (inactive) | 33.5% (inactive) | 155 | 0.439 | -0.253 | -0.891 | 9.42% (inactive) | -0.419 (inactive) | -3.6e-05 (inactive) | 0.0058 (inactive) | inactive | -2.72% (inactive)
COC(=O)c1ccc(C2/C(=C(\O)c3cccc(OC)c3)C(=O)C(=O)N2CCCN2CCOCC2)cc1 (stereo unspecified) | 620 | -10.1% (inactive) | -57.4% (inactive) | 150 | 0.836 | -1.51 | -1.62 | 20.2% (inactive) | -0.507 (inactive) | -2e-05 (inactive) | 0.00584 (inactive) | inactive | 14.7% (inactive)
Cc1ccc(-n2ncc3c(NCc4ccc5c(c4)OCO5)ncnc32)c(C)c1 | 543 | -12.5% (inactive) | -35.3% (inactive) | 135 | -0.519 | 1.64 | -0.848 | 11.4% (inactive) | -0.376 (inactive) | 4.1e-06 (inactive) | 0.0052 (inactive) | inactive | 47.1% (inactive)
Cc1cccc(-n2ncc3c(NCCN4CCOCC4)ncnc32)c1 | 596 | -8.2% (inactive) | 0.1% (inactive) | 156 | -0.984 | 1.25 | -0.89 | -2.59% (inactive) | -0.397 (inactive) | -2.6e-05 (inactive) | 0.00826 (inactive) | inactive | 34% (inactive)
COc1ccc2c(c1OC)C(=O)N1c3ccccc3C(=O)N(c3ccccc3F)C21 (stereo unspecified) | 708 | -7.9% (inactive) | -37.7% (inactive) | 134 | 0.797 | -1.74 | -0.312 | 5.35% (inactive) | -0.444 (inactive) | -5.7e-05 (inactive) | 0.00636 (inactive) | inactive | 3.94% (inactive)
CN(C)CCCN(CCCNC(=O)/C=N/O)Cc1ccccc1 | 652 | -10.5% (inactive) | -38% (inactive) | 181 | -1.02 | -0.157 | 0.798 | -2.09% (inactive) | -0.495 (inactive) | -5.8e-05 (inactive) | 0.00839 (inactive) | inactive | 8.7% (inactive)
Brc1ccc2c(c1)CNc1c(ncnc1N1CCOCC1)O2 | 521 | -0.7% (inactive) | 2% (inactive) | 90 | -1.15 | 1.47 | 1.59 | 3.42% (inactive) | -0.429 (inactive) | 2.8e-05 (inactive) | 0.00419 (inactive) | inactive | 24.2% (inactive)
CN(C)CCNC(=O)C12CC3(C)CC(C)(CC(C)(C3)C1)C2 | 524 | -4.4% (inactive) | -34.6% (inactive) | 118 | -1.47 | 1.88 | -1.54 | -6.59% (inactive) | -0.465 (inactive) | -0.000122 (inactive) | 0.00507 (inactive) | inactive | -10.5% (inactive)
Cc1ccc(C(=O)C2C(c3cccs3)NC(=O)NC2(O)C(F)(F)F)cc1 (stereo unspecified) | 716 | -7.3% (inactive) | -170% (inactive) | 142 | -0.552 | -0.778 | 0.548 | -4.27% (inactive) | -0.482 (inactive) | -7.6e-05 (inactive) | 0.00668 (inactive) | inactive | -6.21% (inactive)
CC(=O)/C=C(\C)NCCNc1c(F)c(F)c(CO)c(F)c1F | 570 | -4.3% (inactive) | -22.3% (inactive) | 145 | 0.666 | -0.56 | 0.111 | 1.9e-07% (inactive) | -0.319 (inactive) | -1.4e-05 (inactive) | 0.00522 (inactive) | inactive | 42.2% (inactive)
O=C(NCCN1CCCCC1)/C(=N\O)c1ccccc1 | 515 | -13% (inactive) | 18.4% (inactive) | 155 | 1.4 | 0.164 | -0.171 | 23.8% (inactive) | -0.4 (inactive) | -3.3e-05 (inactive) | 0.00408 (inactive) | inactive | 2.85% (inactive)
CC(NC(=O)c1ccc(=O)oc1)c1ccccc1 (stereo unspecified) | 544 | 4.1% (inactive) | 56.8% (inactive) | 167 | -0.00091 | 1.16 | 1.91 | 13.9% (inactive) | -0.409 (inactive) | -5.3e-05 (inactive) | 0.00521 (inactive) | inactive | 6.14% (inactive)
Cn1c(N2CCN(c3ccccn3)CC2)nc2c1c(=O)n(Cc1ccc(Cl)cc1)c(=O)n2C | 678 | 5.8% (inactive) | -153% (inactive) | 180 | -0.409 | -1.46 | -0.591 | 27.8% (inactive) | -0.498 (inactive) | -2.6e-05 (inactive) | 0.00592 (inactive) | inactive | 24.6% (inactive)
Cc1cc2c(C)nc(Cc3ccccc3)nc2o1 | 561 | -5.5% (inactive) | -85.6% (inactive) | 149 | -0.156 | 0.673 | 0.277 | 11.9% (inactive) | -0.438 (inactive) | -7.2e-05 (inactive) | 0.00471 (inactive) | inactive | 16.9% (inactive)
COCc1[nH]nc2c1C(c1ccc(OC)cc1)C(C#N)=C(N)O2 (stereo unspecified) | 664 | -8.1% (inactive) | 0.4% (inactive) | 142 | -1.64 | 0.0391 | -2.4 | -4.27% (inactive) | -0.477 (inactive) | -6e-05 (inactive) | 0.006 (inactive) | inactive | 0.628% (inactive)
CN(C)C(=O)COn1c(SCC(=O)N(C)C)nc2ccccc2c1=O | 739 | 2% (inactive) | -47.5% (inactive) | 191 | -0.833 | -0.176 | 1.1 | 0.671% (inactive) | -0.428 (inactive) | -3.4e-05 (inactive) | 0.00719 (inactive) | inactive | 0.936% (inactive)
COc1cccc(C2C(C(=O)c3sc(C)nc3C)=C(O)C(=O)N2CCN2CCOCC2)c1OC (stereo unspecified) | 403 | -3.3% (inactive) | -65.8% (inactive) | 140 | -0.517 | 0.521 | 0.668 | 18.2% (inactive) | -0.47 (inactive) | -0.000114 (inactive) | 0.00521 (inactive) | inactive | 4.67% (inactive)
Cn1c(Cn2cnc3ccccc32)nc2ccccc21 | 543 | 0.2% (inactive) | 22% (inactive) | 78.7 | 1.23 | -0.835 | -0.272 | -3.95% (inactive) | -0.431 (inactive) | 9.8e-06 (inactive) | 0.00479 (inactive) | inactive | 23% (inactive)
N#Cc1c(N2CCCCC2)nc(N2CCCCC2)c2c1CCN(Cc1ccccc1)C2 | 606 | -3.7% (inactive) | -146% (inactive) | 154 | 0.785 | -0.814 | 0.622 | -4.59% (inactive) | -0.431 (inactive) | -9.2e-05 (inactive) | 0.0046 (inactive) | inactive | 4.47% (inactive)
c1ccc2c(c1)[nH]c1c(N3CCN(C4CCCCC4)CC3)ncnc12 | 601 | -21% (inactive) | -59.2% (inactive) | 172 | 0.663 | -1.44 | -1.01 | 27.4% (inactive) | -0.169 (inactive) | -1.6e-05 (inactive) | 0.00557 (inactive) | inactive | 18.4% (inactive)
CCCNc1ncnc2c1cnn2-c1ccc(OC)cc1 | 631 | -12.5% (inactive) | -39.6% (inactive) | 185 | -1.64 | -0.363 | 0.771 | 1.42% (inactive) | -0.37 (inactive) | -4.9e-05 (inactive) | 0.00652 (inactive) | inactive | -16% (inactive)
CCOC(=O)c1[nH]c2ccccc2c1N=C(C)N(CC)CC | 643 | -7% (inactive) | -113% (inactive) | 160 | -1.18 | 2.66 | 0.345 | 11.9% (inactive) | -0.521 (inactive) | -3.5e-05 (inactive) | 0.00643 (inactive) | inactive | -5.79% (inactive)
CC(=O)/C(C#N)=C1\NC(=O)C(Cc2ccccc2Cl)S1 (stereo unspecified) | 605 | -10.1% (inactive) | 31.2% (inactive) | 179 | 1.48 | -0.162 | -0.594 | 7.42% (inactive) | -0.416 (inactive) | -7e-05 (inactive) | 0.00568 (inactive) | inactive | 4.47% (inactive)
CCOC(=O)N1CCN(c2ncnc3c2cnn3-c2ccc(OC)cc2)CC1 | 638 | -4.6% (inactive) | -140% (inactive) | 149 | 0.712 | -0.105 | 0.21 | 13.4% (inactive) | -0.379 (inactive) | -4.6e-05 (inactive) | 0.00565 (inactive) | inactive | 0.263% (inactive)
COc1ccc2c(c1OC)C(=O)OC2c1c(O)nc(SC)n(-c2ccccc2)c1=O (stereo unspecified) | 494 | 4.1% (inactive) | -192% (inactive) | 115 | 1.24 | 1.53 | -0.802 | 29.7% (inactive) | -0.39 (inactive) | -6.5e-05 (inactive) | 0.00866 (inactive) | inactive | -18.2% (inactive)
